# In the library only some 2.6% were active in any assay of this set; here they are far more common.
# HSF1 inh: HSF1 inhibitors in luciferase reporter cells, primary screen, cell-based, NIH3T3, luminescence; NIH3T3-HGL HSE-luciferase, MG132-induced, luminescence 8 h; active compounds read low; activity change, negative = inhibition, % at 7.5 µM (by protocol); actives 0.77% (n = 300,000); AID 2098, 2009;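 active means more than half of replicate wells show activity change below -50%, luminescence cut by over half; inconclusive means some wells, but at most half, below -50%; inactive means no replicate well below -50%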;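 further: luciferase reports HSF-1 transcriptional activity via heat shock element; 0% = median of DMSO wells and -100% = zero luminescence signal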
# Mdm2 ligase inh: MDM2-luciferase reporter signal enhancers, primary screen, MDM2 E3 ligase inhibitor project, cell-based, luminescence, 1536-well; E3 ubiquitin-protein ligase Mdm2 (Homo sapiens), Q00987; cell-based MDM2 ubiquitination luciferase reporter, 2 h; 0 = plate control, 100 = twice control, blank-subtracted; signal enhancement, % at 5 µM; actives 0.11% (n = 210,000); AID 1230, 2008;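 active means signal enhancement of 30% or more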;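 further: luminescence tracks abundance of the self-degrading MDM2-luciferase fusion protein; higher signal means inhibition of MDM2 E3 ligase activity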
#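 System: stable MDM2–luciferase fusion reporter cells / Input: 2000 cells seeded into each well / Schedule: 4 h settle plus 2 h compound, 37 °C / Compound: single-point 5 µM / Buffer or medium: cells held in DMEM / Benchmarks: control and blank well means / Evaluation: percent signal gain over controls, blank-subtracted / Measured by: luciferase luminescence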
# Hsp70 activator: Hsp70 transcriptional activators, primary screen, cell-based, HeLa, Hsp70 promoter luciferase, luminescence, 10 µM; activation, % at 10 µM; HeLa Hsp70 promoter luciferase reporter; scaled: vehicle 0, proteasome-inhibitor control 100%; actives 0.04% (n = 200,000);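 active means activation above the mean across all tested compounds plus 3 SD, cutoff set per campaign, cut at about 5.5% in these data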;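 further: 100% = MG132 at 30 µM as the positive control and 0% = DMSO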
# HSF-1 act: HSF-1 activators, primary screen, NIH3T3-HGL cells, MG132 stress, luminescence, single point; actives 1.7% (n = 300,000); NIH3T3-HGL HSF-1 luciferase reporter, 8 h; 100% = twice DMSO control signal; activation, % at 9 µM;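 active means mean replicate activation of at least 50% with a set share of replicates each reaching 50%; inconclusive means only one of those two conditions met; inactive means mean below 50% and too few replicates reaching it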;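 further: 0% = median of the neutral control wells and 100% = twice that signal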
# Rad51 HR inh: human RAD51 strand exchange inhibitors, primary screen, biochemical, fluorescence. inhibition, % at 10 µM. AID 1385, 2008. actives 0.085% (n = 200,000). hRad51 DNA strand exchange, fluorescence dequenching;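 active means inhibition above 40% at the single screening dose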;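 further: 0% = DMSO control wells and 100% = blanks with heterologous ssDNA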
# Target sequence (Q06609 whole entry, looked up): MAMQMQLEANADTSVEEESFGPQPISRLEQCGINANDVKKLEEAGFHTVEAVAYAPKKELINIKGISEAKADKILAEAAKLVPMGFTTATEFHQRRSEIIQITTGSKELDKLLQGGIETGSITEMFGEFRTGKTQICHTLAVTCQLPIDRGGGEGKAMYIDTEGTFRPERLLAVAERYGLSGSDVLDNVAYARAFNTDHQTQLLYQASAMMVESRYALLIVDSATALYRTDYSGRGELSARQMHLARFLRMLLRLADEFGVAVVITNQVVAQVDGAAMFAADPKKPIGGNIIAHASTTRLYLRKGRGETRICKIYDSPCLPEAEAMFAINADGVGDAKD
#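 material = hRad51 filaments on single-stranded DNA | reagent = Donor/quencher-labelled 47-bp dsDNA substrate | compound = 10 µM final, single point | schedule = strand-exchange reaction 15 min at room temperature | measured by = fluorescein emission 520 nm, excitation 485 nm | read-out basis = % inhibition versus plate control and blank means | benchmarks = plate controls and plate blanks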
# HSV replic up: enhancers of HSV replication in host cells, fold increase, host cell viability; HSV replication augmentation in cells; maximum fold increase; actives 0.005% (n = 220,000); in the data active means maximum fold increase above about 1.5; inconclusive means no clear call, values can overlap the other calls; tested in PC3 cells
# Starred values were filed as active, the others as inactive; i = inactive; ? = inconclusive; / = no result shown.
SMILES,HSF1 inh,Mdm2 ligase inh,Hsp70 activator,HSF-1 act,Rad51 HR inh,HSV replic up
COC(=O)c1ccc(N2CCN(C(C)=O)CC2)c(NC(=O)COc2ccccc2C)c1,-64*,-8,0,-72,8,i
COc1cccc(/C=C/C(=O)Oc2ccc(C(=O)c3ccc(F)cc3)cc2)c1,-4,0,0,8,0,i
CCC1(c2ccccc2)NC(=O)N(CC(=O)Nc2ccc(Cl)c(S(=O)(=O)N3CCCCC3)c2)C1=O (configuration not stated),11,/,/,18,/,/
CCCC[C@@H](CNC)NC[C@H](Cc1ccc(O)cc1)NCCc1ccc(OCC)cc1,-80*,/,/,-84,/,/
Cc1ccc(Cl)cc1N1CCN(C(=O)Cc2ccc(-n3c(=O)[nH]c4ccsc4c3=O)cc2)CC1,-3,2,0,3,9,i
C/C(=N\NC(=O)c1nnn(-c2nonc2N)c1-c1cccs1)c1cccc(O)c1,8,/,/,2,/,/
CN1CCc2nc(SCc3ccc(Cl)cc3)c(C#N)c(-c3cccs3)c2C1,156,/,0,190*,0,i
CSc1cccc(NC(=O)/C=C/c2ccccc2)c1,27,-7,0,74*,-7,i
COc1ccccc1OCCNC(=O)C1CC(=O)N(c2ccc3c(c2)OCCO3)C1 (configuration not stated),-3,/,/,-10,/,/
COc1ccc(C(=O)c2ccc(Cl)cc2)cc1,18,-15,0,-4,-12,i
Cc1ccc(NC(=O)C2=C(c3ccccc3)S(=O)(=O)CCS2(=O)=O)cc1,-75*,6,0,-78,9,i
COC(=O)c1sccc1NC(=O)Nc1ccc(F)cc1,28,/,/,70*,/,/
Cc1cc(NC(=O)C2C3C(=O)N(CC4CCCO4)C(C(=O)NC(C)(C)C)C34C=CC2(C)O4)no1 (configuration not stated),-9,-4,0,-3,-11,i
O=C(Nc1ccccc1Cl)c1ccccc1Cc1ccccc1,6,5,0,-5,17,i
COc1ccc(NC(=O)c2sccc2-n2cccc2)cc1,1,-3,0,32,-41,i
O=C(CCc1ccccc1)Nc1ccc2ccccc2n1,41,-22,0,92*,-162,i
CN1CCN(c2ccc(-c3cccc(NC(=O)COc4ccc(Cl)cc4Cl)c3)nn2)CC1,-54*,/,/,-60,/,/
Cc1ccccc1C(=O)NCC(=O)OCCOc1ccc(C(C)C)c(C)c1,-5,/,/,-15,/,/
O=C1c2cccc3cccc(c23)C(=O)N1OS(=O)(=O)c1ccccc1,87,-9,0,118*,-10,i
CCN1C(=O)CSc2ccc(C(=O)NCc3ccc(OC)cc3)cc21,19,-2,0,52*,/,i
COc1ccc(C2=NN(C(=O)CN3CCCC3)C(c3ccc(OC)cc3)C2)cc1 (configuration not stated),33,-17,/,55*,/,i
CC(=O)c1ccc(N=C2NC(=O)C(CO)(CO)S2)cc1,-4,/,/,4,/,/
COc1ccc(CCNC(=O)C/C(C)=N/NC(=O)COc2ccc(C)cc2Br)cc1OC,-2,/,/,4,/,/
COc1ccc(CNC(=O)CN2CCN(c3ccccc3)CC2)cc1,4,/,/,15,/,/
CN1C(c2ccccc2)CCOS1(=O)=O (configuration not stated),-3,/,/,9,/,/
SMILES,HSF1 inh,Mdm2 ligase inh,Hsp70 activator,HSF-1 act,Rad51 HR inh,HSV replic up
CCC(C)n1c(SCC(=O)NC2CCS(=O)(=O)C2)nc2ccccc2c1=O (configuration not stated),1,/,/,1,/,/
O=C(Nc1ccc2c(c1)OCCO2)N1CCN(c2ccc(F)cc2)CC1,-58*,-9,0,-60,1,i
COc1ccc(C(=O)/C=C/Nc2cc(C)on2)c(OC)c1,-58*,0,0,-66,8,i
COC(=O)c1cc(C(=O)OCC(=O)NC(=O)c2ccccc2)cc([N+](=O)[O-])c1,-2,/,/,1,/,/
O=C(/C(=C/c1ccc(Cl)cc1)c1nc2ccccc2[nH]1)c1ccccc1,123,-1,5,184*,5,i
S=C(c1ccc(-c2cccc(Cl)c2)o1)N1CCCCC1,38,-20,0,73*,8,i
Cc1c(NC(=O)C(C)N2C(=O)C3CCCCC3C2=O)c(=O)n(-c2ccccc2)n1C (configuration not stated),-4,-12,0,-4,21,i
O=S(=O)(/N=C(\c1ccccc1)N1CCOCC1)c1ccc(Cl)cc1,-18,-16,-1,-8,-6,i
O=C(COc1ccccc1)NC1CCSC1=O (configuration not stated),-5,-2,0,-2,5,i
O=C(CSC(=S)N1CCCCC1)c1ccccc1,23,-64,0,18,1,i
O=C(Nc1ccncc1)Nc1ccncc1,-2,41*,0,-1,6,i
CCOc1cc(C=O)ccc1OCc1cc(=O)n2cc(C)ccc2n1,-4,2,0,-10,-40,i
O=C(/C=C/c1ccco1)Nc1nc(-c2ccccc2)cs1,37,-8,0,58*,-9,i
COC(=O)c1c(C)[nH]c(C)c1-c1cccc([N+](=O)[O-])c1,-91*,5,0,-93,17,i
COc1ccc(N=C2C(=Nc3ccc(OC)cc3)N(c3ccccc3)C(=S)N2C(=O)c2ccc(Cl)cc2)cc1,24,-11,1,44,-2,i
OCCN(Cc1ccccc1)Cc1ccccc1Cl,3,-14,-1,13,5,i
S=C(NCc1ccccc1)NN1CCOCC1,-4,-2,0,-11,4,i
CC(Sc1nnc2ccccn12)C(N)=O (configuration not stated),31,-17,0,76*,/,i
COC(=O)C1=C(C)Nc2c(c(=O)n(C)c(=O)n2C)C1c1cccnc1 (configuration not stated),-4,2,0,1,0,i
COc1cc(/C=N/N2CCN(C3c4ccccc4-c4ccccc43)CC2)cc(OC)c1O,6,-2,1,1,-1,i
CSc1nnc([C@H](Cc2c[nH]c3ccccc23)NC(=O)OC(C)(C)C)o1,3,11,/,-6,3,i
CN1CCC(=NNc2ccc(S(=O)(=O)N3CCOCC3)cc2[N+](=O)[O-])CC1,47,9,0,98*,7,i
CCOC(=O)Cn1c(CN2CCN(c3cccc(Cl)c3)CC2)nc2c1c(=O)[nH]c(=O)n2C,-55*,-1,0,-65,0,i
CC(C)OC(=O)c1c(NC(=O)Cn2cnc([N+](=O)[O-])n2)sc2c1CCCC2,12,-1,0,58*,2,i

# Screens deposited in PubChem BioAssay by several laboratories.
